In ChEMBL document CHEMBL4689842, “EUbOPEN Chemogenomics Library wave 1” (2021):

Experiments:
[1] = system: U2OS; experiment: Incucyte cell viability with U2OS; assay type: toxicity, cell-based; settings: human, 10 µM, compound concentration 10 uM; also: filed as whole numbers so only -1 and 0 and 1 occur
[2] = system: U2OS; experiment: Multiplex assay against U2OS; assay type: toxicity, cell-based; settings: human
Summary of the method: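 Cells stained live at seeding with Hoechst33342, BioTracker Green Microtubule Cytoskeleton Dye, MitoTracker Red and Annexin V Alexa Fluor 680 were imaged on a CQ1 microscope at 37°C and 5% CO2 after compound addition. Their classification by CellPathfinder machine-learning gating ran from Hoechst high-intensity objects versus normal cells, to healthy, pyknosed or fragmented nuclei among normal cells, to mitotic or apoptotic among pyknosed cells. Tubulin, mitochondrial-mass and membrane-permeability phenotypes are per cents of healthy-nucleus cells.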

[3] = 12 h, 1 µM, compound concentration 1 uM, replicate 1
[4] = 12 h, 1 µM, compound concentration 1 uM, replicate 2
[5] = 12 h, 10 µM, compound concentration 10 uM, replicate 1
[6] = 12 h, 10 µM, compound concentration 10 uM, replicate 2
[7] = 24 h, 1 µM, compound concentration 1 uM, replicate 1
[8] = 24 h, 1 µM, compound concentration 1 uM, replicate 2
[9] = 24 h, 10 µM, compound concentration 10 uM, replicate 1
[10] = 24 h, 10 µM, compound concentration 10 uM, replicate 2
[11] = 48 h, 1 µM, compound concentration 1 uM, replicate 1
[12] = 48 h, 1 µM, compound concentration 1 uM, replicate 2
[13] = 48 h, 10 µM, compound concentration 10 uM, replicate 1
[14] = 48 h, 10 µM, compound concentration 10 uM, replicate 2

CC(C)[C@H](CO)Nc1nc(Nc2cccc(Cl)c2)c2ncn(C(C)C)c2n1 [PURVALANOLA]
Growth Rate ([1]; 6 h, replicate number 1, timepoint 6 hours): 0 | Growth Rate ([1]; 12 h, replicate number 1, timepoint 12 hours): 0 | Growth Rate ([1]; 18 h, replicate number 1, timepoint 18 hours): 0 | Growth Rate ([1]; 24 h, replicate number 1, timepoint 24 hours): 0 | Population Apoptotic (%) [2, 3]: 58% | Population Fragmented Nuclei (%) [2, 3]: 13% | Population Healthy Nuclei (%) [2, 3]: 76% | Population Hoechst High Intensity Objects (%) [2, 3]: 12% | Population Membrane Permeable-Phenotype (%) [2, 3]: 1% | Population Mitochondria Different-Phenotype (%) [2, 3]: 15% | Population Mitotic Cells (%) [2, 3]: 41% | Population Normal (%) [2, 3]: 87% | Population Pyknosed Nuclei (%) [2, 3]: 10% | Population Tubulin-Different-Phenotype (%) [2, 3]: 12% | Total Cell Count [2, 3]: 212 | Population Apoptotic (%) [2, 4]: 50% | Population Fragmented Nuclei (%) [2, 4]: 8% | Population Healthy Nuclei (%) [2, 4]: 88% | Population Hoechst High Intensity Objects (%) [2, 4]: 10% | Population Membrane Permeable-Phenotype (%) [2, 4]: 7% | Population Mitochondria Different-Phenotype (%) [2, 4]: 21% | Population Mitotic Cells (%) [2, 4]: 50% | Population Normal (%) [2, 4]: 89% | Population Pyknosed Nuclei (%) [2, 4]: 3% | Population Tubulin-Different-Phenotype (%) [2, 4]: 15% | Total Cell Count [2, 4]: 111 | Population Apoptotic (%) [2, 5]: 68% | Population Fragmented Nuclei (%) [2, 5]: 23% | Population Healthy Nuclei (%) [2, 5]: 55% | Population Hoechst High Intensity Objects (%) [2, 5]: 13% | Population Membrane Permeable-Phenotype (%) [2, 5]: 39% | Population Mitochondria Different-Phenotype (%) [2, 5]: 96% | Population Mitotic Cells (%) [2, 5]: 32% | Population Normal (%) [2, 5]: 86% | Population Pyknosed Nuclei (%) [2, 5]: 21% | Population Tubulin-Different-Phenotype (%) [2, 5]: 100% | Total Cell Count [2, 5]: 129 | Population Apoptotic (%) [2, 6]: 83% | Population Fragmented Nuclei (%) [2, 6]: 13% | Population Healthy Nuclei (%) [2, 6]: 79% | Population Hoechst High Intensity Objects (%) [2, 6]: 7% | Population Membrane Permeable-Phenotype (%) [2, 6]: 23% | Population Mitochondria Different-Phenotype (%) [2, 6]: 95% | Population Mitotic Cells (%) [2, 6]: 16% | Population Normal (%) [2, 6]: 92% | Population Pyknosed Nuclei (%) [2, 6]: 6% | Population Tubulin-Different-Phenotype (%) [2, 6]: 98% | Total Cell Count [2, 6]: 66 | Population Apoptotic (%) [2, 7]: 36% | Population Fragmented Nuclei (%) [2, 7]: 10% | Population Healthy Nuclei (%) [2, 7]: 80% | Population Hoechst High Intensity Objects (%) [2, 7]: 5% | Population Membrane Permeable-Phenotype (%) [2, 7]: 3% | Population Mitochondria Different-Phenotype (%) [2, 7]: 7% | Population Mitotic Cells (%) [2, 7]: 63% | Population Normal (%) [2, 7]: 94% | Population Tubulin-Different-Phenotype (%) [2, 7]: 6% | Total Cell Count [2, 7]: 221 | Population Apoptotic (%) [2, 8]: 60% | Population Fragmented Nuclei (%) [2, 8]: 8% | Population Healthy Nuclei (%) [2, 8]: 83% | Population Hoechst High Intensity Objects (%) [2, 8]: 6% | Population Membrane Permeable-Phenotype (%) [2, 8]: 5% | Population Mitochondria Different-Phenotype (%) [2, 8]: 23% | Population Mitotic Cells (%) [2, 8]: 40% | Population Normal (%) [2, 8]: 93% | Population Pyknosed Nuclei (%) [2, 8]: 8% | Population Tubulin-Different-Phenotype (%) [2, 8]: 9% | Total Cell Count [2, 8]: 157 | Population Apoptotic (%) [2, 9]: 67% | Population Fragmented Nuclei (%) [2, 9]: 27% | Population Healthy Nuclei (%) [2, 9]: 48% | Population Hoechst High Intensity Objects (%) [2, 9]: 16% | Population Membrane Permeable-Phenotype (%) [2, 9]: 55% | Population Mitochondria Different-Phenotype (%) [2, 9]: 100% | Population Mitotic Cells (%) [2, 9]: 32% | Population Normal (%) [2, 9]: 83% | Population Pyknosed Nuclei (%) [2, 9]: 24% | Population Tubulin-Different-Phenotype (%) [2, 9]: 100% | Total Cell Count [2, 9]: 133 | Population Apoptotic (%) [2, 10]: 80% | Population Fragmented Nuclei (%) [2, 10]: 16% | Population Healthy Nuclei (%) [2, 10]: 65% | Population Hoechst High Intensity Objects (%) [2, 10]: 8% | Population Membrane Permeable-Phenotype (%) [2, 10]: 50% | Population Mitotic Cells (%) [2, 10]: 20% | Population Normal (%) [2, 10]: 91% | Population Pyknosed Nuclei (%) [2, 10]: 17% | Total Cell Count [2, 10]: 66 | Population Fragmented Nuclei (%) [2, 11]: 12% | Population Healthy Nuclei (%) [2, 11]: 82% | Population Hoechst High Intensity Objects (%) [2, 11]: 4% | Population Membrane Permeable-Phenotype (%) [2, 11]: 4% | Population Mitochondria Different-Phenotype (%) [2, 11]: 14% | Population Normal (%) [2, 11]: 95% | Population Pyknosed Nuclei (%) [2, 11]: 5% | Population Tubulin-Different-Phenotype (%) [2, 11]: 7% | Total Cell Count [2, 11]: 219 | Population Apoptotic (%) [2, 12]: 60% | Population Fragmented Nuclei (%) [2, 12]: 4% | Population Healthy Nuclei (%) [2, 12]: 84% | Population Hoechst High Intensity Objects (%) [2, 12]: 5% | Population Membrane Permeable-Phenotype (%) [2, 12]: 6% | Population Mitochondria Different-Phenotype (%) [2, 12]: 25% | Population Mitotic Cells (%) [2, 12]: 40% | Population Normal (%) [2, 12]: 94% | Population Pyknosed Nuclei (%) [2, 12]: 11% | Population Tubulin-Different-Phenotype (%) [2, 12]: 10% | Total Cell Count [2, 12]: 168 | Population Apoptotic (%) [2, 13]: 77% | Population Fragmented Nuclei (%) [2, 13]: 33% | Population Healthy Nuclei (%) [2, 13]: 17% | Population Hoechst High Intensity Objects (%) [2, 13]: 23% | Population Membrane Permeable-Phenotype (%) [2, 13]: 64% | Population Mitochondria Different-Phenotype (%) [2, 13]: 94% | Population Mitotic Cells (%) [2, 13]: 22% | Population Normal (%) [2, 13]: 76% | Population Pyknosed Nuclei (%) [2, 13]: 49% | Population Tubulin-Different-Phenotype (%) [2, 13]: 100% | Total Cell Count [2, 13]: 189 | Population Apoptotic (%) [2, 14]: 100% | Population Fragmented Nuclei (%) [2, 14]: 16% | Population Healthy Nuclei (%) [2, 14]: 62% | Population Hoechst High Intensity Objects (%) [2, 14]: 18% | Population Membrane Permeable-Phenotype (%) [2, 14]: 58% | Population Mitochondria Different-Phenotype (%) [2, 14]: 87% | Population Mitotic Cells (%) [2, 14]: 0% | Population Normal (%) [2, 14]: 81% | Population Pyknosed Nuclei (%) [2, 14]: 20% | Population Tubulin-Different-Phenotype (%) [2, 14]: 93% | Total Cell Count [2, 14]: 94
